The values that follow come from publication PMC3944088 (ACS chemical biology, 2013).

One experiment relates to A549 NSCLC cells. As to the kind of experiment: Cell viability of A549 NSCLC cells with GSK3 inhibitors. The class given is cell-based. The gist of the method:
(§1)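 Viability read by ATP-based luminescence (CellTiter-Glo) after exposure of lung cancer cell lines to the test compound. For the GSK3 comparison in A549 cells, the known pan-GSK3 inhibitors BIO and LiCl were run alongside. Enantiomers were compared in A549 and H1648 cells.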

Experiment [1] concerns c-MET. Nature of the experiment: Total c-MET levels in A549 cells. In kind it is cell-based. In short, it runs like this: (§2)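 A549 cells were treated with the test compound or the reference pan-GSK3 inhibitor BIO (concentrations in μM), then lysates were immunoblotted for PARP-1 cleavage and total c-MET. In parallel, GSK3α and GSK3β were knocked down by siRNA, each alone, both combined, or with one siRNA targeting both, against a non-targeting control. These cells were blotted 72 hours post-transfection.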

Experiment [2] deals with A549 cells. Nature of the experiment: Apoptosis by PARP-1 cleavage in A549 cells. The class given is cell-based. The gist of the method:
as §2

The subject of experiment [3] is A549, H23 and H1648 NSCLC cell lines. As to the kind of experiment: Dose-response inhibition of cellular viability in NSCLC cell lines. The note with it: for activity in inhibition of cellular viability (dose-response): A549, H23, H1648 NSCLC cell lines. The class given is cell-based. In short, it runs like this: as §1
In experiment [4] the test system is panel of 24 KRAS-mutant and wild-type lung cancer cell lines. Nature of the experiment: Cell viability screen across a panel of 24 lung cancer cell lines. In kind it is cell-based. To be noted: 0.5 and 2.5 μM. In short, it runs like this:
as §1

In experiment [5] the target is T1, c-MET (Homo sapiens, UniProt P08581). As to the kind of experiment: c-MET autophosphorylation in A549 cells. To be noted: 30 minute treatment, 250 nM for crizotinib, PHA-665752, PF-04217903. The class given is cell-based.
In experiment [6] the target is T1, c-MET. The note with it: reported ref 8, 17; cited from earlier work.
For a further experiment, the target named is GSK3α (Homo sapiens, UniProt P49840). As to the kind of experiment: In vitro kinase inhibition assay GSK3α. In kind it is biochemical. To be noted: Millipore and Reaction Biology platforms.
In another experiment the target is GSK3β (Homo sapiens, UniProt P49841). Nature of the experiment: In vitro kinase inhibition assay GSK3β. In kind it is biochemical. The note with it: Millipore and Reaction Biology platforms.
Experiment [7] concerns RS4;11 MLL-rearranged leukemia cells. As to the kind of experiment: Viability of RS4. The class given is cell-based. The note with it: RS4;11 cells.
The test system of the next experiment is β-catenin. Nature of the experiment: Total β-catenin levels in A549 cells. In kind it is cell-based. To be noted: A549 cells after treatment.
Experiment [8] deals with MV-4–11 and RS4;11 MLL-rearranged leukemia cells. As to the kind of experiment: β-catenin stabilisation and cell cycle in MLL-rearranged leukemia cells. The class given is cell-based.
Experiment [9] deals with MV-4–11 MLL-rearranged leukemia cells. Nature of the experiment: Viability of MV-4–11 MLL-rearranged leukemia cells. The class given is cell-based. To be noted: MV-4–11 cells.
The subject of experiment [10] is A549 cells. Nature of the experiment: Cell cycle analysis in A549 cells. The class given is cell-based.
Experiment [11] deals with T1, c-MET. Nature of the experiment: In vitro kinase inhibition c-MET. The class given is biochemical.

The structures appear in SMILES notation.

Usually IC50 stands for the midpoint of a concentration-inhibition curve.

T1 sequence (P08581 25-1390): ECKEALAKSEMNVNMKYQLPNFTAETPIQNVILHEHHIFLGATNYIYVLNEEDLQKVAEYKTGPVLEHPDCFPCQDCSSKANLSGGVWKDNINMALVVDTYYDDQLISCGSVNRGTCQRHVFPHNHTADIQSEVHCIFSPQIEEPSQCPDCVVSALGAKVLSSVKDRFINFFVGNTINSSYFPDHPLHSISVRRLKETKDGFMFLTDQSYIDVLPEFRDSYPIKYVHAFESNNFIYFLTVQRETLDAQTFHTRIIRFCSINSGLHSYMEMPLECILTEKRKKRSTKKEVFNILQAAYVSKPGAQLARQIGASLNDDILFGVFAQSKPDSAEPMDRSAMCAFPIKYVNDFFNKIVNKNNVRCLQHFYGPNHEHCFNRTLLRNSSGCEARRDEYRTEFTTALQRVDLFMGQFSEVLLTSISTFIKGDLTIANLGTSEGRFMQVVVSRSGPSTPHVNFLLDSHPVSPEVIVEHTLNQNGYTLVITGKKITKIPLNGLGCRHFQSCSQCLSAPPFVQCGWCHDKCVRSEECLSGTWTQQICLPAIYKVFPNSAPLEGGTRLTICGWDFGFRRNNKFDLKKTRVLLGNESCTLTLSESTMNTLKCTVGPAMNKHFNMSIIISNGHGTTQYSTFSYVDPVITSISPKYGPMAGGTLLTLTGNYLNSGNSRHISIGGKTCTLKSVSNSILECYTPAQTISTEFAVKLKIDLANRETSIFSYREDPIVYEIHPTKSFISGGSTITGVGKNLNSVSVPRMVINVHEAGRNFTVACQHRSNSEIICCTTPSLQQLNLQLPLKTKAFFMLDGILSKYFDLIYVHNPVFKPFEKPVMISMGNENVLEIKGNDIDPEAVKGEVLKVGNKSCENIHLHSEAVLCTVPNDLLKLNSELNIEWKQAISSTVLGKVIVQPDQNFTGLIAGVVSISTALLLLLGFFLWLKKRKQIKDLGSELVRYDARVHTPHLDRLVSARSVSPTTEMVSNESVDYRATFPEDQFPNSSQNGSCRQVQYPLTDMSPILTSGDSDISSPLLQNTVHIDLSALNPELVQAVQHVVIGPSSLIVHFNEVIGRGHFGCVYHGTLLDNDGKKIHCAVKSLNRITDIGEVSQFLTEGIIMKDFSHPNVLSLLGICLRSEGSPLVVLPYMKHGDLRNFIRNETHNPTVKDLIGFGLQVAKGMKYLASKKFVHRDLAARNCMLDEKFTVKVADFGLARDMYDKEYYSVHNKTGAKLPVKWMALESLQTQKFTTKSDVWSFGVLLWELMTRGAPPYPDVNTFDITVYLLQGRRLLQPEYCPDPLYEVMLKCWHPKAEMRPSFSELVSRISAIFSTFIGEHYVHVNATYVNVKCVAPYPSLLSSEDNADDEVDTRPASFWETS
GSK3β, sequence (P49841 whole entry): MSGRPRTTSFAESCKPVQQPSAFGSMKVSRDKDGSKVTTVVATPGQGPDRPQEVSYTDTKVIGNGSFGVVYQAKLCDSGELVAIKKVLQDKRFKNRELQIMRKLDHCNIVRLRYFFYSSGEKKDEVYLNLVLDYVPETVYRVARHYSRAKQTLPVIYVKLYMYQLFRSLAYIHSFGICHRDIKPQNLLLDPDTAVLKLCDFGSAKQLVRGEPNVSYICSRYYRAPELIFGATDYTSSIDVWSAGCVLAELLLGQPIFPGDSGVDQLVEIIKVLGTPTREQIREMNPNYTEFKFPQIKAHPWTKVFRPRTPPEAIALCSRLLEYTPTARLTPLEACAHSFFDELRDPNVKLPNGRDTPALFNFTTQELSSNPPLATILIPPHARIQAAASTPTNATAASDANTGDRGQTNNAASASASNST
GSK3α, sequence (P49840 whole entry): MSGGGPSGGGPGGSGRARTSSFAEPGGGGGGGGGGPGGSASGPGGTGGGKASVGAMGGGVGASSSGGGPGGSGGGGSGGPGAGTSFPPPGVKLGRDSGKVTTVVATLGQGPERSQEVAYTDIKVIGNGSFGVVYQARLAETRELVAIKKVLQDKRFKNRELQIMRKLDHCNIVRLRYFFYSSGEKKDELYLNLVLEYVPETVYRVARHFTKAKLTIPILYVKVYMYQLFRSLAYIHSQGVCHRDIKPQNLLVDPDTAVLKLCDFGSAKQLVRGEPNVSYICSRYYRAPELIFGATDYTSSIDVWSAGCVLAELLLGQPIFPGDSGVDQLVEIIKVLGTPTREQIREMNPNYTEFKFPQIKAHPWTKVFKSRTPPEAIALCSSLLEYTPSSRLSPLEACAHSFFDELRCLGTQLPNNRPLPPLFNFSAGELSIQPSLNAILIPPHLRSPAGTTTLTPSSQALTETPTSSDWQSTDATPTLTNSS

For `O=C1Nc2cc(Br)ccc2/C1=C1/Nc2ccccc2/C1=N\O` [BIO], in the experiment on A549 NSCLC cells, the “antiproliferative activity in A549 cells” value is “showed antiproliferative activity”. Moreover, the “c-MET levels upon treatment” value in the experiment on c-MET [1] is “decreased c-MET levels”. Further, in the experiment with A549 cells [2], the “apoptosis indicated by PARP-1 cleavage” value is recorded as “able to induce apoptosis in A549 cells, albeit slightly delayed”.
With `[Cl-].[Li+]` [LiCl], in the experiment with A549 NSCLC cells, the “antiproliferative activity in A549 cells” value is given as “showed antiproliferative activity” and the “potency range of antiproliferative activity” value is “low millimolar activity”.
As for `OCCn1cc(-c2cnc3nnn(Cc4ccc5ncccc5c4)c3n2)cn1` [PF-04217903], in [3], the “activity in inhibition of cellular viability (dose-response)” value is recorded as “no measurable”. The “effect on cellular viability across lung cancer cell line panel” value in experiment [4] is reported as “no significant effects”.
For `Cc1[nH]c(/C=C2\C(=O)Nc3ccc(S(=O)(=O)Cc4c(Cl)cccc4Cl)cc32)c(C)c1C(=O)N1CCC[C@@H]1CN1CCCC1` [PHA-665752], the “inhibition of c-MET autophosphorylation” value against c-MET [5] is “effectively inhibited”.
Take `COc1cc2nccc(Oc3ccc(NC(=O)C4(C(=O)Nc5ccc(F)cc5)CC4)cc3)c2cc1OC` [cabozantinib]: the “effect on cellular viability across lung cancer cell line panel” value in [4] was “no significant effects”.
As to `O=C1NC(=O)[C@H](c2cn3c4c(cccc24)CCC3)[C@H]1c1c[nH]c2ccccc12` [compound 7, (+)-3S,4S-tivantinib], the “activity against c-MET” value on c-MET [6] was “inactive”. The “activity in (−)-tivantinib-sensitive cell lines (cellular viability)” value in experiment [3] (A549 and H1648 cells, compared with (−)-tivantinib) was “substantially weaker activity”. Further, the “IC50 for inhibition of GSK3α in vitro kinase activity” value against GSK3α is on record as “significantly weaker inhibitor”. Also, the “IC50 for inhibition of GSK3β in vitro kinase activity” value against GSK3β is on record as “significantly weaker inhibitor”.
On to `C[C@@H](Oc1cc(-c2cnn(C3CCNCC3)c2)cnc1N)c1c(Cl)ccc(F)c1Cl` [crizotinib], for which, in experiment [3], the “activity in inhibition of cellular viability (dose-response)” value is recorded as “only weak activity”. Besides, the “effect on cellular viability across lung cancer cell line panel” value in experiment [4] is given as “no significant effects”.
With `O=C1NC(=O)[C@@H](c2cn3c4c(cccc24)CCC3)[C@@H]1c1c[nH]c2ccccc12` [tivantinib], the inhibition of viability entry in [7] and in experiment [9] was “potently inhibited viability” in each case. Besides, the “total β-catenin levels” value in the experiment with β-catenin was “increase in total β-catenin levels”. Further, in experiment [3] (read-out: IC50 for inhibition of cellular viability), the IC50 is around 500 nM. Further, the cell cycle effect result in experiment [8] is recorded as “induced G1 cell cycle arrest”; in the experiment with A549 cells [10], “G2/M cell cycle arrest”. Moreover, the β-catenin stabilisation result in experiment [8] is reported as “stabilized β-catenin”. Also, the “inhibition of c-MET autophosphorylation” value on c-MET [5] is reported as “essentially no effect”. Further, the “c-MET levels upon treatment” value with c-MET [1] is recorded as “decreased c-MET levels”. The “effect on cellular viability across lung cancer cell line panel” value in experiment [4] is recorded as “inhibited the viability of the majority of these”. For the same compound, the “IC50 for inhibition of GSK3α in vitro kinase activity” value on GSK3α was “upper nanomolar range”. Also, the “IC50 for inhibition of GSK3β in vitro kinase activity” value at GSK3β is “upper nanomolar range”. Besides, in the experiment with A549 cells [2], the “apoptosis indicated by PARP-1 cleavage” value was “induce apoptosis”. For the same compound, the “inhibition of c-MET (in vitro kinase)” value against c-MET [11] is reported as “only weakly inhibited”.
